# Source: PubChem (several laboratories)
# Beta cell apopt: blocks beta cell apoptosis; INS-1E cytokine-induced death, ATP luminescence, 48 h; percent of positive-control rescue, neutral wells zero; protection from apoptosis, % (concentration not given with the values); 0.8% of 300,000 active; AID 435005;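 active = Every replicate reaches about 75%, or at least half do and their mean reaches it too, limit read from the data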;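 also: 0% = cytokine-treated negative control wells and 100% = positive control rescue; higher means more ATP so stronger rescue from cytokine killing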
# Mdm2 MdmX PPI: human Mdm2/MdmX binding inhibition; SaOS-2 split-luciferase Mdm2/MdmX complementation, luminescence; O15151+Q00987; AID 485346; inhibition, % at 8 µM; 3% of 330,000 active;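 active = inhibition of at least 50% at 8 µM in the primary screen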
# Target sequence (O15151 whole entry, looked up): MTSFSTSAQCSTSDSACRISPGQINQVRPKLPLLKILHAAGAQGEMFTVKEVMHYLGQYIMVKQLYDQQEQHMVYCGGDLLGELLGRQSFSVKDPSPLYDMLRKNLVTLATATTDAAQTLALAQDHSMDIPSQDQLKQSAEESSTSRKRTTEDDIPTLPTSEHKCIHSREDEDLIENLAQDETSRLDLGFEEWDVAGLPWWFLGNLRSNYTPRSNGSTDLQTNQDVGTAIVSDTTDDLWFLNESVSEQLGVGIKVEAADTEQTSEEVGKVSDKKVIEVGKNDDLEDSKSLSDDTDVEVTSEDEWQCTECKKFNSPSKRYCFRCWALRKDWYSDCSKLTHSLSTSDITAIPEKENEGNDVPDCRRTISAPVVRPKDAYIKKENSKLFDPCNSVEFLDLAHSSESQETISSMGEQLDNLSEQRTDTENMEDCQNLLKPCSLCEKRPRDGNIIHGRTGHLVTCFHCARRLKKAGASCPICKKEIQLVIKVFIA
# Target sequence (Q00987 whole entry, looked up): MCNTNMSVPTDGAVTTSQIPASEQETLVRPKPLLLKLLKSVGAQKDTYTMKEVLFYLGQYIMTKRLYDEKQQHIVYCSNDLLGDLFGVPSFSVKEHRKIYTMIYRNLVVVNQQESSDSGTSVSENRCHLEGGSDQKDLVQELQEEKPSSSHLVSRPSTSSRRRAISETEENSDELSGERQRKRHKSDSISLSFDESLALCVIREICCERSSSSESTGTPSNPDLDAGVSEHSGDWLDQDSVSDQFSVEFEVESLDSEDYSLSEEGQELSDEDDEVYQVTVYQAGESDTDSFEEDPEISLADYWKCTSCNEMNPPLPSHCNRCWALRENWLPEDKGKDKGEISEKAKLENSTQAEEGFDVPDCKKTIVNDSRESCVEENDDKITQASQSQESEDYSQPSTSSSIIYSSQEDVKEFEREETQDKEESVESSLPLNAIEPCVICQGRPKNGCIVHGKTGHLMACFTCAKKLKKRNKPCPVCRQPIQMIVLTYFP
# CSC inhib: blocks cancer stem cells | cancer stem cell-like cells viability, luminescence | inhibition, % at 7.5 µM | 1.1% of 300,000 active | AID 2717; in the data active = inhibition above about 75%; tested in HMLE shEcad cells
# T cruzi inh: blocks replication of Trypanosoma cruzi. T. cruzi beta-gal in NIH3T3, luminescence, 90 h. inhibition, % (concentration not given with the values). 1.4% of 300,000 active. AID 1885;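 active = mean inhibition across valid replicates above about 55%, limit read from the data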;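 also: signal also drops with host cell toxicity which is not excluded here; 0% = plate median of DMSO wells and 100% = zero luminescence signal; higher percent means less beta-gal luminescence so fewer parasites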
#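 System: mouse NIH/3T3 fibroblasts infected with β-gal-expressing T. cruzi Tulahuen C4 / Input: NIH/3T3 cells, 5,000 per well / Buffer or medium: Low-serum DMEM with 2% FBS / Probe or stimulus: 5000 reporter trypomastigotes per well / Schedule: ≥90 h infection period, 3 h prior cell attachment / Measured by: GalScreen luminescence, 60 min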
# CHOP UPR activ: activators of apoptotic arm of unfolded protein response (CHOP) | AID 449763 | 0.34% of 330,000 active | activation, % at 10 µM | CHO-CHOP luciferase reporter, UPR activation, luminescence; percent of tunicamycin response over DMSO baseline;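 active = at 10 µM dose, activation of 40% or more, normalized to positive control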;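 also: 100% = tunicamycin at 10 µg/mL and 0% = DMSO alone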
#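 System: CHO-CHOP luciferase reporter cell line | Buffer or medium: F12 medium containing 10% fetal bovine serum | Doses: One dose, 10 µM in 0.5% DMSO | Times: 6 h compound exposure at 37 °C after overnight seeding | Signal: Luciferase luminescence | Read-out: % activation vs tunicamycin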
# XBP1 UPR activ: adaptive UPR (XBP1) activation | 0.33% of 330,000 active | activation, % at 20 µM | CHO-XBP1 luciferase reporter, IRE1-XBP1 UPR activation, luminescence; percent of tunicamycin response, DMSO as zero;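 active = versus positive control, 20 µM dose yields 30% or more activation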;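 also: 100% = tunicamycin at 10 µg/mL and 0% = DMSO only wells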
#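 Assay system: CHO-XBP1 luciferase reporter cells; Schedule: 6 h treatment, 37 °C; Detection: glow luminescence from Steady-Glo reagent; Benchmarks: high control tunicamycin 10 µg/mL final, low control DMSO vehicle only.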
# * hit, by the source's call; ? = inconclusive; nt = no result given. Sampled rows, rich in hits. Any-hit rate of the full collection: about 5%.
SMILES,Beta cell apopt,Mdm2 MdmX PPI,CSC inhib,T cruzi inh,CHOP UPR activ,XBP1 UPR activ
CCn1c(C)c(C)c2cc(C(=O)Nc3cccc(Cl)c3)ccc21,3.8,13.7,80.8*,44.2,4.8,5.0
Cc1nn(C)c(C)c1NC(=O)CSc1nc(C2CC2)nc2c1cnn2-c1ccccc1,4.8,42.6,-7.6,-6.9,1.5,0.8
Cc1onc(-c2ccccc2)c1NC(=O)N(CCC#N)Cc1ccccc1,-4.9,-7.7,-0.9,-4.1,0.6,1.4
COc1ccc(NC(=O)c2ccccc2)cc1,7.5,-30.9,12.7,nt,1.5,-2.9
O=C(N/N=C\c1ccc(-c2ccccc2[N+](=O)[O-])o1)C1COc2ccccc2O1 (centres undefined),2.5,11.2,-9.0,-7.2,4.5,4.2
CN(CC(=O)Nc1c(Cl)cccc1Cl)C(=O)c1cc2ccccc2cc1O,1.2,12.7,9.5,-8.5,-0.1,-1.4
OC(COc1ccc(F)cc1Cl)CN1CCC(Cc2ccccc2)CC1 (centres undefined),2.9,13.0,23.0,62.8*,3.7,-0.8
CC(O)CNc1nc2sc3c(c2c(=O)n1CCc1ccccc1)CCCCC3 (centres undefined),4.6,6.7,58.5,56.9*,3.8,2.4
O=C(NCc1cccs1)C1CC(=O)N(c2ccc(Cl)cc2)C1 (centres undefined),-1.7,-9.5,1.4,-5.1,-2.2,-0.2
O=C(COc1ccccc1)N1CCN(c2nnc(-c3ccccc3)c3ccccc23)CC1,13.8,-8.0,-6.1,55.2*,-2.7,-2.7
CNc1nc(N/N=C/c2cc3c(cc2[N+](=O)[O-])OCO3)nc(Nc2ccccc2)n1,98.1*,38.0,-4.2,71.5*,2.0,7.6
CC(=O)OC1CC(C)N(C(=O)c2ccccc2)c2ccc(C)cc21 (centres undefined),0.0,-35.6,-4.1,-12.9,0.0,-0.4
O=C(CCCN1C(=O)/C(=C\c2cccs2)SC1=S)Nc1ccc(C(=O)O)cc1,3.5,5.8,1.5,4.7,1.8,-3.9
Oc1ccc(Br)cc1-c1cc(-c2ccccc2)n[nH]1,20.8,39.1,120.4*,3.2,2.3,2.8
CC(NC(=O)c1cccnc1)C(c1cccs1)N1CCOCC1 (centres undefined),-5.0,-4.2,-9.1,65.4*,-0.4,-1.3
C[C@@H]1C(=O)O[C@H]2CC34[C@H]5C[C@@H](C(C)(C)C)[C@]36[C@@H](OC(=O)[C@@H]6O)O[C@@]4(C(=O)O5)[C@]21O (some centres undefined),-2.6,18.6,-6.4,nt,-1.4,-7.3
NS(=O)(=O)c1ccc(CCNC(=O)COC(=O)C2CCC2)cc1,-2.8,-19.4,nt,7.2,-0.9,-1.9
O=P(c1ccccc1)(c1ccccc1)C(c1ccco1)N1CCOCC1 (centres undefined),-6.3,-26.0,-0.6,-13.1,-1.7,-2.9
N/C(=N\OC(=O)C1CCCCC1)c1cccnc1,-5.9,27.4,4.7,-28.3,0.9,0.8
CC1(C)Cc2c(cnn2-c2ccc(F)cc2)C(NC(=O)c2ccco2)C1 (centres undefined),-3.1,1.0,12.0,-1.6,1.7,-1.1
COc1ccc(N2CCN(C(=S)Nc3cc(C)ccc3C)CC2)cc1,nt,13.4,nt,-14.3,-0.4,-3.8
Cc1ccc(C2=NN(C(=O)c3cccs3)C(c3ccccc3O)C2)cc1 (centres undefined),8.6,24.8,1.9,64.0*,0.0,0.3
Cc1ccc(S(=O)(=O)c2c(C)nn(C(C)(C)C)c2OC(=O)c2ccco2)cc1,-1.7,9.2,-0.7,-38.5,2.6,-3.5
COC(=O)NC(=S)Nc1ccc(Oc2ccc(Cl)cc2)c(Cl)c1,nt,27.1,nt,74.2*,-0.5,1.4
CCOc1ccccc1N1CCN(c2ncnc3scc(-c4ccc(OC)cc4)c23)CC1,4.3,49.3,6.9,60.7*,6.3,-2.4
CCN(CC)C(=S)SSC(=S)N(CC)CC,?,36.6,-11.0,25.6,158.3*,-3.0
CCCOc1ccc2c3c(c(=O)oc2c1OCCC)CCCC3,99.9*,-1.2,nt,14.5,5.6,2.4
CN1CCc2c(sc3c2c(=O)n(-c2ccccc2)c2nnc(SCc4ccc(Cl)cc4)n32)C1,1.5,28.7,-55.2,61.0*,0.4,-3.6
O=C(NCc1ccc(F)cc1)C(c1ccc(Cl)cc1)N(C(=O)c1csnn1)C1CC1 (centres undefined),1.8,5.4,nt,-11.0,1.5,1.8
Cc1cccc(NC(=O)c2nc[nH]c2C(=O)N[C@@H](C)c2ccccc2)c1,9.3,35.1,78.0*,nt,0.0,-1.7
